Source: ChEMBL document CHEMBL1914427, “Design, synthesis and biological evaluation of benzo[1.3.2]dithiazolium ylide 1,1-dioxide derivatives as potential dual cyclooxygenase-2/5-lipoxygenase inhibitors” (Bioorg Med Chem, 2011)
The source made the active and inactive calls. No cut-off for these calls is given here.

Legend:
[1] = target: T1, Prostaglandin G/H synthase 2 (Homo sapiens) (UniProt P35354); assay: Inhibition of human recombinant COX2 expressed in Sf21 cells assessed as conversion of arachidonic acid to PGE2 at 10 uM preincubated for 15 mins measured after 5 mins by enzyme immunoassay
T1 sequence (whole entry): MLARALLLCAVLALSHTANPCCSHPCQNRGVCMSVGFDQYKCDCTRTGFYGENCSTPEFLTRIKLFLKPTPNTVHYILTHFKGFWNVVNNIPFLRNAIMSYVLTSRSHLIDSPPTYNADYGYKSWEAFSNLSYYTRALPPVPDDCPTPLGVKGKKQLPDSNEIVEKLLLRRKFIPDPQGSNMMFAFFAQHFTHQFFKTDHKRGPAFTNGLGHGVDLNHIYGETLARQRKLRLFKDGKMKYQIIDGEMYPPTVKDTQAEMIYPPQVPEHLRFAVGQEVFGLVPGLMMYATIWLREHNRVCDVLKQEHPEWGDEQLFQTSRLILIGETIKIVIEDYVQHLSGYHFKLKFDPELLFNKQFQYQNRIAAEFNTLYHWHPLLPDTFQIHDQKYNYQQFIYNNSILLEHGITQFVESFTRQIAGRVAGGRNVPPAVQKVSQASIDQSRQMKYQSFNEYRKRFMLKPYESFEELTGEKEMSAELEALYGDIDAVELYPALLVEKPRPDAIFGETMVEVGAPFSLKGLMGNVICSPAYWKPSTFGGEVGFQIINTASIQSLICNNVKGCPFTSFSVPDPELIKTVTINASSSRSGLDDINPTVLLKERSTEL
Summary of the method: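 Human recombinant COX-2 (Sf21-expressed, 0.11 U) preincubated with compound 15 min at 37 °C in Tris–HCl pH 7.7 containing 1 mM glutathione, phenol and hematin. Reaction started with 0.3 arachidonic acid. Run by a contract lab.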

[2] = target: T2, Polyunsaturated fatty acid 5-lipoxygenase (Homo sapiens) (UniProt P09917); assay: Inhibition of […] human 5-LOX in human PBML assessed as inhibition of A23187-induced LTB4 production at 10 uM preincubated for 15 mins measured after 15 mins by enzyme immunoassay
T2 sequence (whole entry): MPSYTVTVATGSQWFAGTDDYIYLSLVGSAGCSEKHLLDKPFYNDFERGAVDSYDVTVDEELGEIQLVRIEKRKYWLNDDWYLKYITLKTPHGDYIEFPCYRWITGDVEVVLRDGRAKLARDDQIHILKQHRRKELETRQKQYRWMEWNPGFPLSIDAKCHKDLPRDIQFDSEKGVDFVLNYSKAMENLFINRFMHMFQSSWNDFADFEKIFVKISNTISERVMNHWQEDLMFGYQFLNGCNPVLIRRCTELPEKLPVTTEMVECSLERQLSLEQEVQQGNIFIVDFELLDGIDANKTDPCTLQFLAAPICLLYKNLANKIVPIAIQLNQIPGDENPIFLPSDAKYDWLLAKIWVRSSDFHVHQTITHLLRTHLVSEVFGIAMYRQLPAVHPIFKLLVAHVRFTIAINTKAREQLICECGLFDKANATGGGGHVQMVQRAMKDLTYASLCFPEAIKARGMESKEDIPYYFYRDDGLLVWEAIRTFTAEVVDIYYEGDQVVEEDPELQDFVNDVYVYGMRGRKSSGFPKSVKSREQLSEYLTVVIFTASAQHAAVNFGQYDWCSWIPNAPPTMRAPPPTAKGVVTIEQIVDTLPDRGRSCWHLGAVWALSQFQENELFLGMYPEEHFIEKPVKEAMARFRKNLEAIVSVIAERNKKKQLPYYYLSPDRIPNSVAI
Summary of the method: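 Human PBML (5 × 10⁶ cells/mL) in HBSS pH 7.4 preincubated with compound 15 min at 37 °C. Calcium ionophore A23187 (30) then added, 15 min at 37 °C, and reaction stopped with 1 N HCl.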

[3] = target: T3, Polyunsaturated fatty acid 5-lipoxygenase (Homo sapiens, UniProt P09917); assay: Inhibition of […] human PBML assessed as inhibition of A23187-induced LTB4 production preincubated for 15 mins measured after 15 mins by enzyme immunoassay
T3 sequence (P09917 whole entry): T2 sequence (whole entry)

[4] = target: T4, Prostaglandin G/H synthase 2 (Homo sapiens, UniProt P35354); assay: Inhibition of human recombinant COX2 expressed in Sf21 cells assessed as conversion of arachidonic acid to PGE2 preincubated for 15 mins measured after 5 mins by enzyme immunoassay
T4 sequence (P35354 whole entry): T1 sequence (whole entry)

Rattus norvegicus [5] = assay: Antiinflammatory activity in ip dosed Wistar rat assessed as inhibition of carrageenan-induced paw edema administered 30 mins before carrageenan challenge measured after 3 hrs; format: functional, organism-based
Summary of the method: (§1)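 Male Wistar rats, held at 20–24 °C and 50–80% humidity on 12 h light/dark for at least three days, with chow and water unless fasted. Test article given IP at 10, 30 or 100 mg/kg in 1% Tween 80/0.9% NaCl, dosing volume 5 mL/kg, 30 min before intraplantar carrageenan (0.1 mL of 1% suspension) into the right hind paw. Edema read by plethysmometer at 3 h; inhibition taken relative to vehicle group.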

Rattus norvegicus [6] = assay: Antiinflammatory activity in Wistar rat assessed as inhibition of carrageenan-induced paw edema at 100 mg/kg, ip administered 30 mins before carrageenan challenge measured after 3 hrs relative to vehicle treated control; format: functional; settings: route intraperitoneal; summary of the method: as §1
Rattus norvegicus [7] = assay: Antiinflammatory activity in Wistar rat assessed as inhibition of carrageenan-induced paw edema at 30 mg/kg, ip administered 30 mins before carrageenan challenge measured after 3 hrs relative to vehicle treated control; format: functional; settings: route intraperitoneal; summary of the method: as §1
Rattus norvegicus [8] = assay: Antiinflammatory activity in Wistar rat assessed as inhibition of carrageenan-induced paw edema at 10 mg/kg, ip administered 30 mins before carrageenan challenge measured after 3 hrs relative to vehicle treated control; format: functional; settings: route intraperitoneal; summary of the method: as §1
Rattus norvegicus [9] = assay: Antiinflammatory activity in Wistar rat assessed as inhibition of carrageenan-induced paw edema at 150 mg/kg, po administered 1 hr before carrageenan challenge measured after 3 hrs relative to vehicle treated control; format: functional
Summary of the method: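 Male Wistar rats given aspirin orally at 150 mg/kg, 1 h before intraplantar carrageenan (0.1 mL of 1% suspension) into the right hind paw. Hind paw edema read by plethysmometer 3 h after carrageenan; reduction taken relative to vehicle group.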

SMILES | inhibition [1] | inhibition [2] | IC50 [3] [nM] | further results
Cc1ccc(S2=NS(=O)(=O)c3ccc(S(N)(=O)=O)cc32)cc1C (stereo not drawn) | 15% | inactive |  | 
COc1cc(OC)cc(OCCS2=NS(=O)(=O)c3cc([N+](=O)[O-])ccc32)c1 (stereo not drawn) | 35% |  | 3700 | 
NS(=O)(=O)c1ccc2c(c1)S(c1ccc(Cl)c(Cl)c1)=NS2(=O)=O (stereo not drawn) | 14% | inactive |  | 
NS(=O)(=O)c1ccc2c(c1)S(c1ccc(Cl)cc1Cl)=NS2(=O)=O (stereo not drawn) | 9% | inactive |  | 
Cc1ccc(S2=NS(=O)(=O)c3ccc(S(N)(=O)=O)cc32)c(C)c1 (stereo not drawn) | inactive | inactive |  | 
NS(=O)(=O)c1ccc2c(c1)S(=O)(=O)N=S2c1ccc(Br)cc1 (stereo not drawn) | 0% |  | 91100 | 
O=[N+]([O-])c1ccc2c(c1)S(=O)(=O)N=S2c1ccc(C(F)(F)F)cc1 (stereo not drawn) |  |  | 3090 | IC50 [4]: 2990 nM
Cc1ccc(S2=NS(=O)(=O)c3ccc(S(N)(=O)=O)cc32)cc1 (stereo not drawn) | 2% | 9% |  | 
NS(=O)(=O)c1ccc2c(c1)S(c1cccc(Br)c1)=NS2(=O)=O (stereo not drawn) | 7% | 28% |  | 
COc1ccc(S2=NS(=O)(=O)c3ccc(S(N)(=O)=O)cc32)cc1 (stereo not drawn) | inactive | 21% |  | 
CC(C)c1ccc(S2=NS(=O)(=O)c3cc([N+](=O)[O-])ccc32)cc1 (stereo not drawn) |  |  | 360 | IC50 [4]: 730 nM
CCc1ccc(C2=NS(=O)(=O)c3cc(S(N)(=O)=O)ccc32)cc1 | 0% | 8% |  | 
O=[N+]([O-])c1ccc2c(c1)S(=O)(=O)N=S2c1ccc(-c2ccccc2)cc1 (stereo not drawn) |  |  | 150 | IC50 [4]: 500 nM
COC(=O)c1ccc2c(c1)S(=O)(=O)N=S2c1ccc(Br)cc1 (stereo not drawn) | 33% |  | 4100 | 
NS(=O)(=O)c1ccc2c(c1)S(c1ccc(Br)cc1)=NS2(=O)=O (stereo not drawn) |  | 14% |  | 
O=S1(=O)N=S(c2ccccc2)c2ccccc21 (stereo not drawn) | 0% | 14% |  | 
O=C(O)c1ccc2c(c1)S(=O)(=O)N=S2c1ccc(Br)cc1 (stereo not drawn) | 7% | 2% |  | 
CC(C)c1ccc(S2=NS(=O)(=O)c3cc(S(N)(=O)=O)ccc32)cc1 (stereo not drawn) | 44% | 42% |  | 
CC(C)(C)c1ccc(S2=NS(=O)(=O)c3cc([N+](=O)[O-])ccc32)cc1 (stereo not drawn) |  |  | 300 | IC50 [4]: 270 nM; inhibition (Rattus norvegicus [5]): Dose-dependent effect; inhibition in vivo at 100 mg/kg (Rattus norvegicus [6]): 65%; inhibition in vivo at 30 mg/kg (Rattus norvegicus [7]): 27%; inhibition in vivo at 10 mg/kg (Rattus norvegicus [8]): 14%
NS(=O)(=O)c1ccc2c(c1)S(c1ccc(Cl)cc1)=NS2(=O)=O (stereo not drawn) | inactive | 19% |  | 
Cc1ccc(C2=NS(=O)(=O)c3ccccc32)cc1 | 16% | 9% |  | 
O=S1(=O)N=C(c2ccc(Br)cc2)c2ccccc21 | 0% | 11% |  | 

SMILES | inhibition [1] | inhibition [2] | IC50 [3] [nM] | further results
Cc1ccc2c(c1)S(=O)(=O)N=S2c1ccc(Br)cc1 (stereo not drawn) | 14% |  | 6050 | 
O=S1(=O)N=S(c2ccc(Br)cc2)c2ccccc21 (stereo not drawn) | 2% | 33% |  | 
CCc1ccc(S2=NS(=O)(=O)c3ccc(S(N)(=O)=O)cc32)cc1 (stereo not drawn) | inactive | 7% |  | 
COc1ccc(S2=NS(=O)(=O)c3ccc(S(N)(=O)=O)cc32)cc1OC (stereo not drawn) | 6% | inactive |  | 
CCc1ccc(S2=NS(=O)(=O)c3cc(S(C)(=O)=O)ccc32)cc1 (stereo not drawn) | 43% | 35% |  | 
CC(=O)Oc1ccccc1C(=O)O [ASPIRIN] |  |  |  | inhibition in vivo at 150 mg/kg (Rattus norvegicus [9]): 38%
NS(=O)(=O)c1ccc2c(c1)S(=O)(=O)N=S2c1ccc(-c2ccccc2)cc1 (stereo not drawn) | 31% |  | 3450 | 
CC(C)c1ccc(S2=NS(=O)(=O)c3ccc(S(N)(=O)=O)cc32)cc1 (stereo not drawn) | 10% | 19% |  | 
NS(=O)(=O)c1ccc2c(c1)S(c1ccc(C(F)(F)F)cc1)=NS2(=O)=O (stereo not drawn) | inactive | 37% |  | 
CCc1ccc(S2=NS(=O)(=O)c3cc([N+](=O)[O-])ccc32)cc1 (stereo not drawn) |  |  | 180 | IC50 [4]: 1700 nM
NS(=O)(=O)c1ccc2c(c1)S(c1ccc(F)cc1F)=NS2(=O)=O (stereo not drawn) | inactive | inactive |  | 
COc1ccc(S2=NS(=O)(=O)c3cc([N+](=O)[O-])ccc32)cc1 (stereo not drawn) |  |  | 350 | IC50 [4]: 880 nM
NC(=O)c1ccc2c(c1)S(=O)(=O)N=S2c1ccc(Br)cc1 (stereo not drawn) | 0% | 15% |  | 
CC(C)(C)c1ccc(S2=NS(=O)(=O)c3ccc(S(N)(=O)=O)cc32)cc1 (stereo not drawn) | inactive | 25% |  | 
NS(=O)(=O)c1ccc2c(c1)S(c1ccc(F)cc1)=NS2(=O)=O (stereo not drawn) | 2% | 9% |  | 
CS(=O)(=O)c1ccc2c(c1)S(=O)(=O)N=S2c1ccc(Br)cc1 (stereo not drawn) |  |  | 13500 | IC50 [4]: 1800 nM
O=[N+]([O-])c1ccc2c(c1)S(=O)(=O)N=S2c1ccncc1 (stereo not drawn) | 15% | 17% |  | 
CC(C)(C)c1ccc(S2=NS(=O)(=O)c3cc(S(N)(=O)=O)ccc32)cc1 (stereo not drawn) | 21% | 23% |  | 
COC1(c2cc(F)cc(OCCS3=NS(=O)(=O)c4cc([N+](=O)[O-])ccc43)c2)CCOCC1 (stereo not drawn) | 25% | 25% |  | 
COc1ccc(S2=NS(=O)(=O)c3cc([N+](=O)[O-])ccc32)cc1OC (stereo not drawn) | 15% |  | 680 | 
NS(=O)(=O)c1cc2c(cc1Cl)S(c1ccc(Br)cc1)=NS2(=O)=O (stereo not drawn) |  |  | 25800 | IC50 [4]: 2300 nM
